According to ChEMBL document CHEMBL1134845, “Syntheses and biological activities of a novel group of steroidal derived inhibitors for human Cdc25A protein phosphatase” (J Med Chem, 2001):

Key:
[1] = molecular target: T1, M-phase inducer phosphatase 1 (Homo sapiens) (UniProt P30304); experiment: (§1) Inhibitory activity tested against cell division cycle 25A (assay using fluorescein diphosphate (FDP) as substrate); conditions: concentration not given here
T1 sequence (whole entry): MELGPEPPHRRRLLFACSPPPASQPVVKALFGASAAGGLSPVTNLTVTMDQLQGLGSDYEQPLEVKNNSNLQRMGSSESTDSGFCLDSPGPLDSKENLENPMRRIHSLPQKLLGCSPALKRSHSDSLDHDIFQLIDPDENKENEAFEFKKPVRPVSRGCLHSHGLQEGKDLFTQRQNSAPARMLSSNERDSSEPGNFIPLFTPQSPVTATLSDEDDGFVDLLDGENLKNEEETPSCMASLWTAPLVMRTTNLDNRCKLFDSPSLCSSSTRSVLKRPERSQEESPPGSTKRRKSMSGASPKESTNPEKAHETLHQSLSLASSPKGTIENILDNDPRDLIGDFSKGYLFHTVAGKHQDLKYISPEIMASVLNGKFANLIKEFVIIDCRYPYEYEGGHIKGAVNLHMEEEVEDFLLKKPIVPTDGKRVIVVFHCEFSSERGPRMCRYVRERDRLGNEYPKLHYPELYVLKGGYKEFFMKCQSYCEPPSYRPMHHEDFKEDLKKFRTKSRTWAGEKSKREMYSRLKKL
Summary of the method: (§2)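 Recombinant human GST-Cdc25A fusion protein, each batch calibrated so that FDP was dephosphorylated linearly over 20 min. Fluorescein diphosphate was the substrate. Reactions ran 15 min at 25 °C in the dark and were stopped with sodium orthovanadate. Fluorescein monophosphate was read at 485 nm excitation and 530 nm emission. IC50 came from at least two independent runs, each in triplicate.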

[2] = molecular target: T2, M-phase inducer phosphatase 1 (Homo sapiens, UniProt P30304); experiment: as §1
T2 sequence (P30304 whole entry): T1 sequence (whole entry)
Summary of the method: as §2, with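 “orthovanadate.” for “orthovanadate. Fluorescein monophosphate was read at 485 nm excitation and 530 nm emission.”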

[3] = test system: T47D; experiment: Growth inhibitory activity was determined against T-47D cancer cell line of Breast cancer; type: functional, Homo sapiens; conditions: Homo sapiens, T47D
Summary of the method: (§3)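 NCI 60 human tumour cell line screen run at the National Cancer Institute. Cell growth and viability read with the protein stain sulforhodamine B, which binds basic amino acids of cells left attached after washing. […] MG MID is the mean GI50 calculated over all panels.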

[4] = test system: PC-3; experiment: Growth inhibitory activity was determined against PC-3 cancer cell line of Prostate cancer; type: functional; conditions: Homo sapiens; summary of the method: as §3
[5] = test system: LOX IMVI; experiment: Growth inhibitory activity was determined against LOX IMVI cancer cell line of melanoma; type: functional, Homo sapiens; conditions: Homo sapiens, LOX IMVI; summary of the method: as §3
[6] = test system: SK-MEL-5; experiment: Growth inhibitory activity was determined against SK-MEL-5 cancer cell line of melanoma; type: functional, Homo sapiens; conditions: Homo sapiens, SK-MEL-5; summary of the method: as §3
[7] = test system: OVCAR-8; experiment: Growth inhibitory activity was determined against OVCAR-8 cancer cell line of Ovarian cancer; type: functional; conditions: Homo sapiens; summary of the method: as §3
[8] = test system: 786-0; experiment: Growth inhibitory activity was determined against 786-0 cancer cell line of Renal cancer; type: functional; conditions: Homo sapiens; summary of the method: as §3
[9] = test system: HT-29; experiment: Growth inhibitory activity was determined against HT-29 cancer cell line colon cancer; type: functional, Homo sapiens; conditions: Homo sapiens, HT-29; summary of the method: as §3
[10] = test system: HCC 2998; experiment: Growth inhibitory activity was determined against HCC2998 cancer cell line colon cancer; type: functional, Homo sapiens; conditions: Homo sapiens, HCC 2998; summary of the method: as §3
[11] = test system: OVCAR-3; experiment: Growth inhibitory activity was determined against OVCAR-3 cancer cell line of Ovarian cancer; type: functional; conditions: Homo sapiens; summary of the method: as §3
[12] = test system: SF-539; experiment: Growth inhibitory activity was determined against SF-539 cancer cell line of CNS cancer; type: functional; conditions: Homo sapiens; summary of the method: as §3
[13] = test system: SN12C; experiment: Growth inhibitory activity was determined against SN12C cancer cell line of Renal cancer; type: functional; conditions: Homo sapiens; summary of the method: as §3
[14] = test system: SF-268; experiment: Growth inhibitory activity was determined against SF-268 cancer cell line of CNS cancer; type: functional; conditions: Homo sapiens; summary of the method: as §3
[15] = test system: NCI/ADR-RES; experiment: Growth inhibitory activity was determined against NCI/ADR-RES cancer cell line of Breast cancer; type: functional, Homo sapiens; conditions: Homo sapiens, NCI/ADR-RES; summary of the method: as §3
[16] = test system: NCI-H23; experiment: Growth inhibitory activity was determined against NCI-H23 cancer cell line of non-small cell lung cancer; type: functional, Homo sapiens; conditions: Homo sapiens, NCI-H23; summary of the method: as §3
[17] = test system: NCI-H522; experiment: Growth inhibitory activity was determined against NCI-H522 cancer cell line of non-small cell lung cancer; type: functional; conditions: Homo sapiens; summary of the method: as §3
[18] = test system: COLO 205; experiment: Growth inhibitory activity was determined against COLO 205 cancer cell line colon cancer; type: functional, Homo sapiens; conditions: Homo sapiens, COLO 205; summary of the method: as §3
[19] = test system: UO-31; experiment: Growth inhibitory activity was determined against UO-31 cancer cell line of Renal cancer; type: functional; conditions: Homo sapiens; summary of the method: as §3
[20] = test system: A549; experiment: Growth inhibitory activity was determined against A549/ATCC cancer cell line of non-small cell lung cancer; type: functional, Homo sapiens; conditions: Homo sapiens, A549; summary of the method: as §3
[21] = test system: BT-549 (Homo sapiens); experiment: Growth inhibitory activity was determined against BT-549 cancer cell line of Breast cancer; conditions: Homo sapiens, BT-549
[22] = molecular target: T2, M-phase inducer phosphatase 1; experiment: Inhibitory activity tested against cell division cycle 25A (assay using p-nitro phenyl phosphate (pNPP) as substrate)
[23] = molecular target: T3, Receptor-type tyrosine-protein phosphatase C (Homo sapiens, UniProt P08575); experiment: Inhibitory activity tested against Human CD45 Phosphatase (assay using p-nitrophenyl phosphate (pNPP) as substrate)
T3 sequence (P08575 whole entry): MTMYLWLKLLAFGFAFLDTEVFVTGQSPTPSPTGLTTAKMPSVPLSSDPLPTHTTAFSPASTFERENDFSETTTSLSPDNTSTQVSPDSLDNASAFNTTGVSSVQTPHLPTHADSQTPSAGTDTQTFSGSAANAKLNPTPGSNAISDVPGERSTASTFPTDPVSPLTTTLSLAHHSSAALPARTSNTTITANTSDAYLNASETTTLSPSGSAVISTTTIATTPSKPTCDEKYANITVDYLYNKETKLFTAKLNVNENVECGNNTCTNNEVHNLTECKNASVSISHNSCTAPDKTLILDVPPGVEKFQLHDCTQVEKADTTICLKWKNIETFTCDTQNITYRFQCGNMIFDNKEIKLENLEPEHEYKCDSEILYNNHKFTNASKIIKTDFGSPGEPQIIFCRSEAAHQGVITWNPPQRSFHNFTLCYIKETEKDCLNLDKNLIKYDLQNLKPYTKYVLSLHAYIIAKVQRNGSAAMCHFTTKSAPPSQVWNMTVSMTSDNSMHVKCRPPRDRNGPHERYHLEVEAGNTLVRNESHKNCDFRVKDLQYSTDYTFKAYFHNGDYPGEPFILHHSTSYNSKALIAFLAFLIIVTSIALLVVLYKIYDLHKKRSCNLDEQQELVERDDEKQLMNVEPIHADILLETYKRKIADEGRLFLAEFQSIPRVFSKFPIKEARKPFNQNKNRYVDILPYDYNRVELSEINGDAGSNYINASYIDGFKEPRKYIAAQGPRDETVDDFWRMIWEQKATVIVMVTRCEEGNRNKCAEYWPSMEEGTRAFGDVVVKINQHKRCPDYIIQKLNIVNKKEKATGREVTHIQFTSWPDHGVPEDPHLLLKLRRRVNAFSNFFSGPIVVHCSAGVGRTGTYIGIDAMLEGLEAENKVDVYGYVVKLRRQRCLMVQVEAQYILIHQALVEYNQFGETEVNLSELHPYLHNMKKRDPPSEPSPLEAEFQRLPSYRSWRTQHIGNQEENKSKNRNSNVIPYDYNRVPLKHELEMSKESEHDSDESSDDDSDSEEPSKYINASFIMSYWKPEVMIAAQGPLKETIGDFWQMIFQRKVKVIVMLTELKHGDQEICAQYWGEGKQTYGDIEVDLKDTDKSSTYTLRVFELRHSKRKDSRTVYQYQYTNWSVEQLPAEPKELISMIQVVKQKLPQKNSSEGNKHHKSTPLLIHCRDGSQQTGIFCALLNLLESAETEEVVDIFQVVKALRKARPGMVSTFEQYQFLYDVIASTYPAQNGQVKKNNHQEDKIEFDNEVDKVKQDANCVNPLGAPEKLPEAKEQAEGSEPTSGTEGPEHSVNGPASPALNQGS

[24] = test system: UO-31; experiment: Growth inhibitory activity was determined against UO-31 cancer cell line of renal cancer; type: functional; conditions: Homo sapiens; summary of the method: as §3
[25] = test system: U-251; experiment: Growth inhibitory activity was determined against U-251 cancer cell line of CNS cancer; type: functional; conditions: Homo sapiens; summary of the method: as §3
[26] = test system: SN12C; experiment: Growth inhibitory activity was determined against SN12C cancer cell line of renal cancer; type: functional; conditions: Homo sapiens; summary of the method: as §3
[27] = test system: 786-0; experiment: Growth inhibitory activity was determined against 786-0 cancer cell line of renal cancer; type: functional; conditions: Homo sapiens; summary of the method: as §3

CC(C)CCC[C@@H](C)[C@H]1CC[C@H]2[C@@H]3CC[C@H]4C[C@@H](O/C(S)=N\c5cccc6ccccc56)CC[C@]4(C)[C@H]3CC[C@]12C
inhibition [1]: 19%

C/C(=C/C/C=C\C#N)[C@H]1CC[C@]2(C)[C@@H](C(C)CCCC(C)C)CC[C@H]2[C@@H]1CC(=O)O (stereo not given in full)
IC50 [2]: 36.3 µM

CC(C)CCC[C@@H](C)[C@H]1CC[C@H]2[C@H](CC(=O)O)[C@@H]([C@@]3(C)CC=CCC3=O)CC[C@]12C
IC50 [2]: 5.8 µM

CC(C)CCC[C@@H](C)[C@H]1CC[C@H]2[C@@H]3CC[C@H]4C[C@@H](O/C(S)=N\c5ccccc5)CC[C@]4(C)[C@H]3CC[C@]12C
IC50 [2]: 2.1 µM

CCOC(=O)CSC(=S)O[C@H]1CC[C@@]2(C)[C@@H](CC[C@@H]3[C@@H]2CC[C@]2(C)[C@@H]([C@H](C)CCCC(C)C)CC[C@@H]32)C1
IC50 [2]: > 100 µM

CC(C)CCCC(C)[C@H]1CC[C@H]2[C@H](CC(=O)O)[C@@H](C(C)CCCCC#N)CC[C@]12C (stereo in doubt; 21)
GI50 [3]: 6.69 µM
GI50 [4]: 7.15 µM
GI50 [5]: 4.86 µM
GI50 [6]: 7.04 µM
IC50 [2]: 2.2 µM
GI50 [7]: 4.88 µM
GI50 [8]: 8.45 µM
GI50 [9]: 4.69 µM
GI50 [10]: 5.36 µM
GI50 [11]: 5.25 µM
GI50 [12]: 10.8 µM
GI50 [13]: 6.05 µM
GI50 [14]: > 25 µM
GI50 [15]: 5.34 µM
GI50 [16]: 5.27 µM
GI50 [17]: > 25 µM
GI50 [18]: 5.29 µM
GI50 [19]: 9.97 µM
GI50 [20]: 5.09 µM
GI50 [21]: 5.16 µM

CC(C)CCC[C@@H](C)[C@H]1CC[C@H]2[C@@H]3CC[C@H]4C[C@@H](OC(=S)S)CC[C@]4(C)[C@H]3CC[C@]12C
IC50 [22]: 11.7 µM
IC50 [2]: 1.1 µM
IC50 [23]: > 100 µM

CC(C)CCC[C@@H](C)[C@H]1CC[C@H]2[C@@H]3CC(=O)O[C@@](C)(CC/C=C\C#N)[C@H]3CC[C@]12C
IC50 [2]: > 50 µM

CC(C)CCC[C@@H](C)[C@H]1CC[C@H]2[C@@H]3CC[C@H]4C[C@@H](OC(=S)SCC(=O)c5ccccc5)CC[C@]4(C)[C@H]3CC[C@]12C
IC50 [2]: > 100 µM

CC(C)CCC[C@@H](C)[C@H]1CC[C@H]2[C@@H]3CC(=O)N4C(=O)C=CCC[C@]4(C)[C@H]3CC[C@]12C
GI50 [24]: 2.95 µM
GI50 [3]: 4.09 µM
GI50 [25]: 3.46 µM
GI50 [4]: 4.22 µM
GI50 [5]: 0.84 µM
GI50 [6]: 4.37 µM
GI50 [7]: 1.97 µM
GI50 [9]: 2.63 µM
GI50 [11]: 4 µM
GI50 [12]: 4.46 µM
GI50 [26]: 3.46 µM
GI50 [14]: > 25 µM
GI50 [15]: 6.05 µM
GI50 [16]: 4.85 µM
GI50 [17]: 6.1 µM
GI50 [27]: 1.44 µM
GI50 [18]: 4.76 µM
GI50 [20]: 4.27 µM
GI50 [21]: 5.07 µM

CCOC(=O)CC(=O)CSC(=S)O[C@H]1CC[C@@]2(C)[C@@H](CC[C@@H]3[C@@H]2CC[C@]2(C)[C@@H]([C@H](C)CCCC(C)C)CC[C@@H]32)C1
IC50 [2]: > 100 µM
